# According to ChEMBL document CHEMBL1649465, “In vitro activity of ceftaroline alone and in combination against clinical isolates of resistant gram-negative pathogens, including beta-lactamase-producing Enterobacteriaceae and Pseudomonas aeruginosa” (2009):
# The source made the active and inactive calls. The rule behind the calls is not given here.
# Key:
# Klebsiella pneumoniae [1] = experiment: Bactericidal activity against Klebsiella pneumoniae isolate 5427 at 1/4 times MIC after 24 hrs by time kill analysis; assay type: functional, organism-based
# Summary of the method: (§1)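 Duplicate time-kill assays in 2-ml cultures of Mg/Ca-supplemented Mueller-Hinton broth. […] Samples taken at 0, 1, 2, 4, 8 and 24 h, serially diluted in cold 0.9% NaCl and spiral-plated for colony counts. Detection limit 2 log10 CFU/ml. Reported as decrease in log10 CFU/ml (mean ± SD).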
# Enterobacter cloacae [2] = experiment: Antimicrobial activity against Enterobacter cloacae isolate 5420 by broth microdilution method; assay type: functional
# Pseudomonas aeruginosa [3] = experiment: Bactericidal activity against Pseudomonas aeruginosa isolate 796 at 1/4 times MIC after 24 hrs by time kill analysis; assay type: functional, organism-based
# Summary of the method: (§2)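 Duplicate 24-h time-kill of the drug combination, each agent at one-fourth its MIC. […] Counts were taken by spiral plating after dilution in cold saline.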
# Pseudomonas aeruginosa [4] = experiment: Antimicrobial activity against Pseudomonas aeruginosa isolate 796 by broth microdilution method; assay type: functional
# Pseudomonas aeruginosa [5] = experiment: Antimicrobial activity against Pseudomonas aeruginosa isolate 956 by broth microdilution method; assay type: functional
# Klebsiella pneumoniae [6] = experiment: Antimicrobial activity against ESBL-producing Klebsiella pneumoniae by broth microdilution method; assay type: functional
# Pseudomonas aeruginosa [7] = experiment: Antimicrobial activity against Pseudomonas aeruginosa isolate 1019 by broth microdilution method; assay type: functional
# Escherichia coli [8] = experiment: Bactericidal activity against Escherichia coli isolate 5411 at 1/4 times MIC after 24 hrs by time kill analysis; assay type: functional, organism-based; summary of the method: as §1
# Pseudomonas aeruginosa [9] = experiment: Antimicrobial activity against Pseudomonas aeruginosa by broth microdilution method; assay type: functional
# Pseudomonas aeruginosa [10] = experiment: Bactericidal activity against Pseudomonas aeruginosa isolate 1019 at 1/4 times MIC after 24 hrs by time kill analysis; assay type: functional, organism-based; summary of the method: as §2
# Enterobacter cloacae [11] = experiment: Antimicrobial activity against Enterobacter cloacae isolate 4073 by broth microdilution method; assay type: functional
# Escherichia coli [12] = experiment: Antimicrobial activity against ESBL-producing Escherichia coli by broth microdilution method; assay type: functional
# Escherichia coli [13] = experiment: Bactericidal activity against Escherichia coli isolate 5401 at 1/4 times MIC after 24 hrs by time kill analysis; assay type: functional, organism-based; summary of the method: as §1
# Pseudomonas aeruginosa [14] = experiment: Bactericidal activity against Pseudomonas aeruginosa isolate 956 at 1/4 times MIC after 24 hrs by time kill analysis; assay type: functional, organism-based; summary of the method: as §2
# Escherichia coli [15] = experiment: Antimicrobial activity against Escherichia coli isolate 5401 by broth microdilution method; assay type: functional
# Klebsiella pneumoniae [16] = experiment: Bactericidal activity against Klebsiella pneumoniae isolate 5436 at 1/4 times MIC after 24 hrs by time kill analysis; assay type: functional, organism-based; summary of the method: as §2
# Pseudomonas aeruginosa [17] = experiment: Bactericidal activity against Pseudomonas aeruginosa isolate 1037 at 1/4 times MIC after 24 hrs by time kill analysis; assay type: functional, organism-based; summary of the method: as §2
# Escherichia coli [18] = experiment: Antimicrobial activity against Escherichia coli isolate 5411 by broth microdilution method; assay type: functional
# Pseudomonas aeruginosa [19] = experiment: Antimicrobial activity against Pseudomonas aeruginosa isolate 1037 by broth microdilution method; assay type: functional
# Klebsiella pneumoniae [20] = experiment: Antimicrobial activity against Klebsiella pneumoniae isolate 5436 by broth microdilution method; assay type: functional
# Enterobacter cloacae [21] = experiment: Antimicrobial activity against […] Enterobacter cloacae by broth microdilution method; assay type: functional
# Klebsiella pneumoniae [22] = experiment: Antimicrobial activity against Klebsiella pneumoniae isolate 5427 by broth microdilution method; assay type: functional
SMILES,inhibition (Klebsiella pneumoniae [1]),MBC (Enterobacter cloacae [2]) [µg/mL],inhibition (Pseudomonas aeruginosa [3]),MIC (Pseudomonas aeruginosa [5]) [µg/mL],MBC (Klebsiella pneumoniae [6]) [µg/mL],MIC (Klebsiella pneumoniae [6]) [µg/mL],inhibition (Escherichia coli [8]),inhibition (Pseudomonas aeruginosa [10]),MBC (Escherichia coli [12]) [µg/mL],inhibition (Escherichia coli [13]),inhibition (Pseudomonas aeruginosa [14]),MBC (Escherichia coli [15]) [µg/mL],MIC (Escherichia coli [15]) [µg/mL],inhibition (Klebsiella pneumoniae [16]),inhibition (Pseudomonas aeruginosa [17]),MBC (Escherichia coli [18]) [µg/mL],MIC (Escherichia coli [18]) [µg/mL],MIC (Klebsiella pneumoniae [20]) [µg/mL],MBC (Klebsiella pneumoniae [22]) [µg/mL],MIC (Klebsiella pneumoniae [22]) [µg/mL],other results
C[C@@H](O)[C@H]1C(=O)N2C(C(=O)O)=C(S[C@@H]3CN[C@H](C(=O)N(C)C)C3)[C@H](C)[C@H]12 [MEROPENEM],inactive,0.125,inactive,0.25,0.06,0.03,inactive,inactive,0.06,inactive,inactive,0.06,0.06,inactive,inactive,0.06,0.06,0.06,16,4,MIC (Enterobacter cloacae [2]): 0.125 µg/mL; MBC (Pseudomonas aeruginosa [4]): 2 µg/mL; MIC (Pseudomonas aeruginosa [4]): 1 µg/mL; MBC (Pseudomonas aeruginosa [5]): 2 µg/mL; MBC (Pseudomonas aeruginosa [7]): 2 µg/mL; MIC (Pseudomonas aeruginosa [7]): 1 µg/mL; MBC (Pseudomonas aeruginosa [9]): 0.125 µg/mL; MIC (Pseudomonas aeruginosa [9]): 0.125 µg/mL; MBC (Enterobacter cloacae [11]): 0.5 µg/mL; MIC (Enterobacter cloacae [11]): 0.25 µg/mL; MIC (Escherichia coli [12]): 0.03 µg/mL; MBC (Pseudomonas aeruginosa [19]): 1 µg/mL; MIC (Pseudomonas aeruginosa [19]): 0.5 µg/mL; MBC (Klebsiella pneumoniae [20]): 0.06 µg/mL; MBC (Enterobacter cloacae [21]): 0.03 µg/mL; MIC (Enterobacter cloacae [21]): 0.03 µg/mL
CN(C)c1cc(NC(=O)CNC(C)(C)C)c(O)c2c1C[C@H]1C[C@H]3[C@H](N(C)C)C(O)=C(C(N)=O)C(=O)[C@@]3(O)C(O)=C1C2=O [TIGECYCLINE],inactive,2,inactive,16,0.5,0.125,inactive,inactive,0.06,inactive,inactive,1,0.5,inactive,inactive,0.5,0.125,0.125,2,0.5,MIC (Enterobacter cloacae [2]): 0.5 µg/mL; MBC (Pseudomonas aeruginosa [4]): 32 µg/mL; MIC (Pseudomonas aeruginosa [4]): 32 µg/mL; MBC (Pseudomonas aeruginosa [5]): 128 µg/mL; MBC (Pseudomonas aeruginosa [7]): 8 µg/mL; MIC (Pseudomonas aeruginosa [7]): 2 µg/mL; MBC (Pseudomonas aeruginosa [9]): 8 µg/mL; MIC (Pseudomonas aeruginosa [9]): 2 µg/mL; MBC (Enterobacter cloacae [11]): 2 µg/mL; MIC (Enterobacter cloacae [11]): 0.5 µg/mL; MIC (Escherichia coli [12]): 0.06 µg/mL; MBC (Pseudomonas aeruginosa [19]): 32 µg/mL; MIC (Pseudomonas aeruginosa [19]): 8 µg/mL; MBC (Klebsiella pneumoniae [20]): 1 µg/mL; MBC (Enterobacter cloacae [21]): 0.5 µg/mL; MIC (Enterobacter cloacae [21]): 0.25 µg/mL
CO/N=C(\C(=O)N[C@@H]1C(=O)N2C(C(=O)[O-])=C(C[N+]3(C)CCCC3)CS[C@H]12)c1csc(N)n1,inactive,,inactive,,,,inactive,inactive,0.25,inactive,inactive,4,4,inactive,inactive,,,,1,0.5,MIC (Pseudomonas aeruginosa [4]): 8 µg/mL
C[C@H]1COc2c(N3CCN(C)CC3)c(F)cc3c(=O)c(C(=O)O)cn1c23.C[C@H]1COc2c(N3CCN(C)CC3)c(F)cc3c(=O)c(C(=O)O)cn1c23.O [LEVOFLOXACIN],inactive,0.06,inactive,0.5,> 0.25,> 0.25,inactive,inactive,0.06,inactive,inactive,32,32,inactive,inactive,16,8,4,2,0.25,MIC (Enterobacter cloacae [2]): 0.06 µg/mL; MBC (Pseudomonas aeruginosa [4]): 2 µg/mL; MBC (Pseudomonas aeruginosa [5]): 1 µg/mL; MBC (Pseudomonas aeruginosa [7]): 1 µg/mL; MIC (Pseudomonas aeruginosa [7]): 0.5 µg/mL; MBC (Pseudomonas aeruginosa [9]): 0.5 µg/mL; MIC (Pseudomonas aeruginosa [9]): 0.25 µg/mL; MBC (Enterobacter cloacae [11]): 0.06 µg/mL; MIC (Enterobacter cloacae [11]): 0.06 µg/mL; MBC (Pseudomonas aeruginosa [19]): 0.5 µg/mL; MIC (Pseudomonas aeruginosa [19]): 0.25 µg/mL; MBC (Klebsiella pneumoniae [20]): 4 µg/mL; MBC (Enterobacter cloacae [21]): 0.03 µg/mL; MIC (Enterobacter cloacae [21]): 0.03 µg/mL
NCC[C@H](O)C(=O)N[C@@H]1C[C@H](N)[C@@H](O[C@H]2O[C@H](CN)[C@@H](O)[C@H](O)[C@H]2O)[C@H](O)[C@H]1O[C@H]1O[C@H](CO)[C@@H](O)[C@H](N)[C@H]1O [AMIKACIN],inactive,2,inactive,4,1,1,inactive,inactive,4,inactive,inactive,4,2,inactive,inactive,16,8,1,2,2,MIC (Enterobacter cloacae [2]): 1 µg/mL; MBC (Pseudomonas aeruginosa [4]): 32 µg/mL; MIC (Pseudomonas aeruginosa [4]): 16 µg/mL; MBC (Pseudomonas aeruginosa [5]): 64 µg/mL; MBC (Pseudomonas aeruginosa [7]): 4 µg/mL; MIC (Pseudomonas aeruginosa [7]): 4 µg/mL; MBC (Pseudomonas aeruginosa [9]): 2 µg/mL; MIC (Pseudomonas aeruginosa [9]): 2 µg/mL; MBC (Enterobacter cloacae [11]): 8 µg/mL; MIC (Enterobacter cloacae [11]): 1 µg/mL; MIC (Escherichia coli [12]): 1 µg/mL; MBC (Pseudomonas aeruginosa [19]): 4 µg/mL; MIC (Pseudomonas aeruginosa [19]): 2 µg/mL; MBC (Klebsiella pneumoniae [20]): 2 µg/mL; MBC (Enterobacter cloacae [21]): 1 µg/mL; MIC (Enterobacter cloacae [21]): 0.5 µg/mL
C[C@H]1[C@H](NC(=O)/C(=N\OC(C)(C)C(=O)O)c2csc(N)n2)C(=O)N1S(=O)(=O)O [AZTREONAM],inactive,,inactive,8,> 0.5,> 0.25,inactive,inactive,> 0.125,inactive,inactive,0.25,0.25,inactive,inactive,32,8,64,1,0.5,MIC (Escherichia coli [12]): > 0.125 µg/mL
